This is an account of results in ChEMBL document CHEMBL1121441, “Synthesis and properties of the sulfonyl analogues of 4(5)-aminoimidazole-5(4)-carboxamide, 4(5)-(formylamino)imidazole-5(4)-carboxamide, guanine, and xanthine” (J Med Chem, 1980).

Data set [1] can be described thus: Compound was tested for apparent dissociation constant at pH 13. Format: ADME. The procedure, abridged: (§1)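 pKa values were determined potentiometrically on 0.001 M solutions with a pH meter. For one analogue the values came from least-squares analysis with activity corrections. Measurement temperature was recorded with each value, and standard deviations were reported.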

A short description of data set [2]: Compound was tested for apparent dissociation constant at pH 10. Format: ADME. In short, it runs like this: as §1
In data set [3] the test system is L1210. As to the kind of experiment: Compound tested for inhibition of growth of L1210 cells in culture at 10e-4 M; NI = no inhibition. Format: functional, cell-based. The note with it: Mus musculus. In short, it runs like this:
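Murine L1210 leukemia cells were harvested in log phase and resuspended in RPMI 1640 with 10% fetal bovine serum at a starting density of 17.5×10^4 cells/mL. Analogue stock was 5×10⁻³ M in phosphate-buffered saline, pH 7.4, filter-sterilized, then serially diluted in medium. Final concentrations were 10⁻⁴ to 10⁻⁸ M. Cultures grew 72 h at 37 °C and were counted every 24 h by Coulter counter against untreated controls.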

Data set [4] in a line: Compound was tested for apparent dissociation constant at pH 7. Format: ADME. The procedure, abridged:
as §1

The nature of data set [5]: Compound was tested for apparent dissociation constant at pH 9. Format: ADME. In short, it runs like this: as §1
Data set [6] can be described thus: Compound was tested for apparent dissociation constant at pH 14. Format: ADME. In short, it runs like this: as §1

Activity calls are given as the source filed them. The calls are words filed in the database; no cut-off is given here.

Take `O=C1Nc2[nH]cnc2S(=O)(=O)N1`: the pKa came to 11 in data set [1], 8.99 in data set [2] and 2.55 in data set [4]. Moreover, in data set [3], the inhibition result was “inactive”.

For `Nc1[nH]cnc1S(N)(=O)=O`, the inhibition result in data set [3] was “inactive”. Further, the pKa in data set [4] is 9.43.

Take `NC1=NS(=O)(=O)c2nc[nH]c2N1`: in data set [3], the inhibition entry was “inactive”. Besides, the pKa in data set [5] worked out at 6.84; in data set [6], 11.6.

As for `NS(=O)(=O)c1[nH]cnc1NC=O`, in data set [3], the inhibition entry was “inactive”. Also, the pKa in data set [4] worked out at 8.7.
